Values after ≈ are worked out from the molar mass of the structure shown.
Legend:
Format in all cases: functional
Escherichia coli [1] = assay: Inhibition of growth of Escherichia coli H560
Escherichia coli [2] = assay: Minimum concentration of the drug needed to produce linear DNA at an intensity relative to oxolinic acid(at 10 ug/mL); details: read-out: I50
Method in brief: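 DNA gyrase from Escherichia coli H560, assayed by a previously published procedure. The end point is the lowest drug concentration giving linear DNA at an intensity matching the oxolinic acid reference at 10 μg/mL.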

Escherichia coli [3] = assay: Inhibition of growth of Escherichia coli vogel
Enterobacter cloacae = assay: Inhibition of growth of Entero. cloacae
Klebsiella pneumoniae = assay: Inhibition of growth of Klebsiella pneumonia
Pseudomonas aeruginosa = assay: Inhibition of growth of Pseudomonas aeruginosa
Providencia rettgeri = assay: Inhibition of growth of Proteus rettgeri
Staphylococcus aureus [4] = assay: Inhibition of growth of Staphylococcus aureus (resistant)
Staphylococcus aureus [5] = assay: Inhibition of growth of Staphylococcus aureus (sensitive)
Streptococcus pneumoniae = assay: Inhibition of growth of Streptococcus pneumonia
Streptococcus pyogenes = assay: Inhibition of growth of Streptococcus pyogenes
Enterococcus faecalis = assay: Inhibition of growth of Streptococcus faecalis
Mus musculus [6] = assay: In vivo protective dose (PD50) in mice against Escherichia coli Vogel when administered perorally; details: po, read-out: PD50
Mus musculus [7] = assay: In vivo protective dose (PD50) in mice against Escherichia coli Vogel when administered subcutaneously; details: sc, read-out: PD50

| SMILES | MIC (Escherichia coli [1]) [µg/mL] | IC50 (Escherichia coli [2]) [µg/mL] | MIC (Escherichia coli [3]) [µg/mL] | MIC (Enterobacter cloacae) [µg/mL] | MIC (Klebsiella pneumoniae) [µg/mL] | MIC (Pseudomonas aeruginosa) [µg/mL] | MIC (Providencia rettgeri) [µg/mL] | MIC (Staphylococcus aureus [4]) [µg/mL] | MIC (Staphylococcus aureus [5]) [µg/mL] | MIC (Streptococcus pneumoniae) [µg/mL] | MIC (Streptococcus pyogenes) [µg/mL] | MIC (Enterococcus faecalis) [µg/mL] | ED50 (Mus musculus [6]) [mg/kg] | ED50 (Mus musculus [7]) [mg/kg] |
| --- | --- | --- | --- | --- | --- | --- | --- | --- | --- | --- | --- | --- | --- | --- |
| O=C(O)c1cn2c3c(c(N4CCNCC4)c(F)cc3c1=O)OCC21CC1 | 0.4 (≈ 1.11 µM) | 11.2 (≈ 31.3 µM) | 0.8 (≈ 2.23 µM) | 0.4 (≈ 1.11 µM) | 0.8 (≈ 2.23 µM) | 0.8 (≈ 2.23 µM) | 1.6 (≈ 4.45 µM) | 6.3 (≈ 17.5 µM) | 1.6 (≈ 4.45 µM) | 12.5 (≈ 34.8 µM) | 12.5 (≈ 34.8 µM) | 6.3 (≈ 17.5 µM) | – | – |
| CC1COc2c(N3CCC(CN(C)C)C3)c(F)cc3c(=O)c(C(=O)O)cn1c23 (stereo unspecified) | 0.2 (≈ 0.514 µM) | 3 (≈ 7.7 µM) | 0.2 (≈ 0.514 µM) | 0.4 (≈ 1.03 µM) | 0.4 (≈ 1.03 µM) | 3.1 (≈ 7.96 µM) | 0.8 (≈ 2.05 µM) | 0.2 (≈ 0.514 µM) | 0.05 (≈ 0.128 µM) | 0.05 (≈ 0.128 µM) | 0.05 (≈ 0.128 µM) | 0.4 (≈ 1.03 µM) | 6.2 | 2.6 |
| CC1COc2c(N3CCN(C)CC3)c(F)cc3c(=O)c(C(=O)O)cn1c23 (stereo unspecified) [OFLOXACIN] | 0.05 (≈ 0.138 µM) | 2.25 (≈ 6.23 µM) | 0.1 (≈ 0.277 µM) | 0.1 (≈ 0.277 µM) | 0.1 (≈ 0.277 µM) | 0.4 (≈ 1.11 µM) | 0.2 (≈ 0.553 µM) | 0.4 (≈ 1.11 µM) | 0.1 (≈ 0.277 µM) | 0.8 (≈ 2.21 µM) | 0.8 (≈ 2.21 µM) | 0.8 (≈ 2.21 µM) | 2 | 0.8 |
| CCNCC1CCN(c2c(F)cc3c(=O)c(C(=O)O)cn4c3c2OCC42CC2)C1 (stereo unspecified) | 1.6 (≈ 3.99 µM) | 5.5 (≈ 13.7 µM) | 0.8 (≈ 1.99 µM) | 0.8 (≈ 1.99 µM) | 3.1 (≈ 7.72 µM) | 6.3 (≈ 15.7 µM) | 3.1 (≈ 7.72 µM) | 1.6 (≈ 3.99 µM) | 0.1 (≈ 0.249 µM) | 0.05 (≈ 0.125 µM) | 0.05 (≈ 0.125 µM) | 0.8 (≈ 1.99 µM) | – | – |
| CN(C)CC1CCN(c2c(F)cc3c(=O)c(C(=O)O)cn4c3c2OCC42CC2)C1 (stereo unspecified) | 0.8 (≈ 1.99 µM) | 11.2 (≈ 28 µM) | 0.4 (≈ 0.996 µM) | 0.8 (≈ 1.99 µM) | 0.8 (≈ 1.99 µM) | 6.3 (≈ 15.7 µM) | 3.1 (≈ 7.72 µM) | 0.8 (≈ 1.99 µM) | 0.2 (≈ 0.498 µM) | 0.4 (≈ 0.996 µM) | 0.4 (≈ 0.996 µM) | 0.8 (≈ 1.99 µM) | 16 | 6.3 |
| CCNCC1CCN(c2c(F)cc3c(=O)c(C(=O)O)cn4c3c2OCC4C)C1 (stereo unspecified) | 0.05 (≈ 0.128 µM) | – | 0.1 (≈ 0.257 µM) | 0.2 (≈ 0.514 µM) | 0.4 (≈ 1.03 µM) | 0.8 (≈ 2.05 µM) | 0.4 (≈ 1.03 µM) | 0.2 (≈ 0.514 µM) | 0.006 (≈ 0.0154 µM) | 0.025 (≈ 0.0642 µM) | 0.006 (≈ 0.0154 µM) | 0.05 (≈ 0.128 µM) | > 100 | 11 |
| CC1COc2c(N3CCNCC3)c(F)cc3c(=O)c(C(=O)O)cn1c23 (stereo unspecified) [DESMETHYL-OFLOXACIN] | 0.1 (≈ 0.288 µM) | 3 (≈ 8.64 µM) | 0.2 (≈ 0.576 µM) | 0.1 (≈ 0.288 µM) | 0.2 (≈ 0.576 µM) | 1.6 (≈ 4.61 µM) | 0.4 (≈ 1.15 µM) | 3.1 (≈ 8.92 µM) | 0.4 (≈ 1.15 µM) | 3.1 (≈ 8.92 µM) | 0.4 (≈ 1.15 µM) | 6.3 (≈ 18.1 µM) | – | – |

Reference: ChEMBL document CHEMBL1124306, “New "ofloxacin" type antibacterial agents. Incorporation of the spiro cyclopropyl group at N-1” (J Med Chem, 1988)
